Experimental data gathered from unrelated publications.
Each line is one published result; the experiments were not run side by side.
Target: Vascular endothelial growth factor receptor 3 (FLT4, Homo sapiens, UniProt P35916)

CC(C)(C)c1cc(C=C(C#N)C#N)cc(Br)c1O — remaining activity (enzyme activity; inhibitor; 0.5 µM): 102%
Cn1cc(-c2cccc(N3CCc4c(sc5c4CC(C)(C)C5)C3=O)c2CO)cc(Nc2ccncn2)c1=O — inhibition (enzyme activity; inhibitor; 1 µM): 13%
Cn1cncc1[C@@](O)(COc1ccc(C#N)cc1-c1ccc(OC(F)(F)F)cc1)c1ccc(C#N)cc1 — remaining binding (cell-free assay; competition with immobilised ligand; 1 µM): 90%
Cc1nn(C)cc1-c1nc2c(N3CCN(Cc4ccc(Cl)cc4)CC3)c(Cl)cnc2[nH]1 — remaining binding (binding; competition with immobilised ligand; 1 µM): 0%
COc1cc(Nc2ncc(F)c(Nc3ccc4c(n3)NC(=O)C(C)(C)O4)n2)cc(OC)c1OC — inhibition (binding; 10 µM): 100%
N#CC1(c2ccccn2)CCN(Cc2cc(C(=O)O)c(=O)n3ccccc23)CC1 — remaining binding (cell-free assay; competition with immobilised ligand; 1 µM): 100%
COc1ncccc1-c1cnn2ccc(N3CCN(C(=O)OC(C)C)CC3)nc12 — remaining binding (binding; competition with immobilised ligand; 1 µM): 99%
Nc1ncc(-c2nc(N3CCOCC3)nc(N3CCOCC3)n2)c(C(F)F)n1 — remaining binding (cell-free assay; competition with immobilised ligand; 10 µM): 77%
Cn1cc(-c2cc(F)cc(N3CCn4c(cc5c4CCCC5)C3=O)c2CO)cc(Nc2ccc(N3CCN(C4COC4)CC3)cn2)c1=O — inhibition (enzyme activity; inhibitor; 0.1 µM): 12%
O=c1[nH]c2ccccc2n1C1CCN(Cc2ccc(-c3[nH]c4cc5ncnc5cc4nc3-c3ccccc3)cc2)CC1 — remaining signal (cell-free assay; 0.5 µM): 98.7%
COCc1c(-c2cc3cc(C)cc(OC)c3s2)c2c(N)ncnn2c1CN1CCNC(=O)C1 — inhibition (cell-free assay; competition with immobilised ligand; 1 µM): 93.8%
